The source of these data is ChEMBL document CHEMBL3045276, “Synthesis and biological activity of some novel trifluoromethyl-substituted 1,2,4-triazole and bis(1,2,4-triazole) Mannich bases containing piperazine rings” (2010).

Usually inhibition stands for the drop in the measured response relative to a control, in per cent.

Common to all, as to assay type: functional
Assay [1] deals with Echinochloa crus-galli. Description: Herbicidal activity against Echinochloa crus-galli (barnyard grass) assessed as inhibition of seedling growth at 100 ug/mL at 28 degC. The method in brief: (§1)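 Ten barnyardgrass seeds placed in cup over glass beads and filter paper holding 5 mL aqueous test solution (emulsified if needed); germinated 65 h at 28 ± 1 °C under light. Mean above-ground seedling height per cup measured; inhibition percentage derived.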

For another assay, the system named is Sclerotinia sclerotiorum. In words: Fungicidal activity against Sclerotinia sclerotiorum in cucumber plant two seed leaves stage assessed as control efficacy from disease indices at 500 ug/mL at 18 to 30 degC and above 80%RH relative to control. The note with it: read-out: GI. The method in brief: (§2)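 Cucumber seeds germinated (soaked 2 h in water at 50 °C, kept moist 24 h at 28 °C) and grown in 1:1 vermiculite/peat; two-seed-leaf plants sprayed at 500 μg/mL, then inoculated 2 h later by spraying conidial (C. cassiicola, A. citrullina, P. cubensis), bacterial (P. syringae) or mycelial (S. sclerotiorum) suspension. Held 18-30 °C, >80% RH; four repeats; control efficacy = (CK−PT)/CK×100 from disease indices once untreated plants fully symptomatic.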

Assay [2] relates to Brassica rapa subsp. oleifera. Description: Herbicidal activity against Brassica rapa subsp. oleifera assessed as inhibition of root growth at 100 ug/mL at 28 degC. The method in brief: (§3)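 Rape seeds soaked 4 h in distilled water, then 15 per 6 cm dish on filter paper wetted with 2 mL aqueous test solution (emulsified if needed); germinated 65 h at 28 ± 1 °C in darkness. Mean length of 10 roots per dish measured; percentage inhibition calculated against distilled-water check.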

Assay [3] relates to Pseudoperonospora cubensis. Description: Fungicidal activity against Pseudoperonospora cubensis in cucumber plant two seed leaves stage assessed as control efficacy from disease indices at 500 ug/mL at 18 to 30 degC and above 80%RH relative to control. As to conditions: read-out: GI. The procedure, abridged: as §2
The subject of assay [4] is Brassica rapa subsp. oleifera. In words: Herbicidal activity against Brassica rapa subsp. oleifera assessed as inhibition of root growth at 10 ug/mL at 28 degC. The method in brief:
as §3

Another assay has as its system Ascochyta. In words: Fungicidal activity against Ascochyta […] in cucumber plant two seed leaves stage assessed as control efficacy from disease indices at 500 ug/mL at 18 to 30 degC and above 80%RH relative to control. The note with it: read-out: GI. The method in brief:
as §2

Assay [5] deals with Pseudomonas amygdali pv. lachrymans. In words: Fungicidal activity against Pseudomonas syringae pv. lachrymans in cucumber plant two seed leaves stage assessed as control efficacy from disease indices at 500 ug/mL at 18 to 30 degC and above 80%RH relative to control. As to conditions: read-out: GI. The procedure, abridged: as §2
Assay [6] concerns Echinochloa crus-galli. In words: Herbicidal activity against Echinochloa crus-galli (barnyard grass) assessed as inhibition of seedling growth at 10 ug/mL at 28 degC. The method in brief: as §1
The test system of the next assay is Corynespora cassiicola. In words: Fungicidal activity against Corynespora cassiicola in cucumber plant two seed leaves stage assessed as control efficacy from disease indices at 500 ug/mL at 18 to 30 degC and above 80%RH relative to control. As to conditions: read-out: GI. The method in brief:
as §2

Turning to `Cc1cc(C)nc(N2CCN(Cn3nc(C(F)(F)F)n(/N=C/c4ccc(C)c(C)c4)c3=S)CC2)n1`, the figures for the inhibition at 100 µg/mL (in the assay on Echinochloa crus-galli [1]; in [2]) were 8.7% and 20.5%, respectively. Further, the inhibition of growth at 500 µg/mL in the assay with Sclerotinia sclerotiorum was 48.9%; in assay [3], 67.8%; in the assay on Ascochyta, 82.9%; in [5] it was 59.5%; in the assay on Corynespora cassiicola it was 85.9%. Further, the figures for the inhibition at 10 µg/mL (in [4]; in the assay on Echinochloa crus-galli [6]) were 6% and 0%, respectively.

On to `Cc1ccnc(N2CCN(Cn3nc(C(F)(F)F)n(/N=C/c4ccccc4)c3=S)CC2)n1`, for which the inhibition at 100 µg/mL is 15.3% in the assay on Echinochloa crus-galli [1] and 12.5% in assay [2]. Also, the inhibition of growth at 500 µg/mL in the assay with Sclerotinia sclerotiorum was 36.8%; in assay [3], 78.6%; in the assay on Ascochyta it was 62.4%; in assay [5], 20.4%; with Corynespora cassiicola, 49.2%. Moreover, the inhibition at 10 µg/mL was 0% in assay [4] and 8.7% in the assay on Echinochloa crus-galli [6].

Consider `FC(F)(F)c1nn(CN2CCN(Cn3nc(C(F)(F)F)n(/N=C/c4ccccc4)c3=S)CC2)c(=S)n1/N=C/c1ccccc1`, for which the inhibition at 100 µg/mL turned out to be 25.1% in the assay on Echinochloa crus-galli [1] and 35.1% in assay [2]. In addition, the inhibition of growth at 500 µg/mL with Sclerotinia sclerotiorum is 67.6%; in [3], 78.9%; in the assay on Ascochyta, 25.6%; in [5] it was 56.4%; in the assay with Corynespora cassiicola it was 70.9%. For the same compound, the inhibition at 10 µg/mL stood at 0% in assay [4] and 16.2% with Echinochloa crus-galli [6].

Consider `Fc1ccccc1/C=N/n1c(C(F)(F)F)nn(CN2CCN(c3ncccn3)CC2)c1=S`, for which the inhibition at 100 µg/mL came to 15.3% with Echinochloa crus-galli [1] and 74.5% in assay [2]. Further, the inhibition of growth at 500 µg/mL in the assay with Sclerotinia sclerotiorum turned out to be 47.3%; in assay [3] it was 64.9%; in the assay with Ascochyta, 61.3%; in [5], 45.4%; in the assay on Corynespora cassiicola, 40.3%. The inhibition at 10 µg/mL in assay [4] came out at 70.8%; in the assay on Echinochloa crus-galli [6], 9.9%.

`COc1ccc(/C=N/n2c(C(F)(F)F)nn(CN3CCN(c4nc(C)cc(C)n4)CC3)c2=S)cc1`: the inhibition at 100 µg/mL in the assay with Echinochloa crus-galli [1] is 29.5%; in assay [2], 67.7%. The inhibition of growth at 500 µg/mL in the assay with Sclerotinia sclerotiorum came to 62.6%; in assay [3] it was 87.3%; in the assay with Ascochyta it was 87.6%; in [5], 50.3%; with Corynespora cassiicola, 83.7%. Moreover, the inhibition at 10 µg/mL came out at 30.6% in assay [4] and 0% with Echinochloa crus-galli [6].

In the case of `COc1ccc(/C=N/n2c(C(F)(F)F)nn(CN3CCN(c4ncccn4)CC3)c2=S)cc1`, the inhibition at 100 µg/mL amounted to 18.6% in the assay with Echinochloa crus-galli [1] and 78.8% in assay [2]. Besides, the inhibition of growth at 500 µg/mL was determined as 75.3% with Sclerotinia sclerotiorum; 79.5% in assay [3]; 73.4% in the assay with Ascochyta; 68.1% in assay [5]; 73.4% with Corynespora cassiicola. The inhibition at 10 µg/mL in assay [4] was found to be 53.5%; in the assay with Echinochloa crus-galli [6] it was 0%.

As to `Cc1cc(C)nc(N2CCN(Cn3nc(C(F)(F)F)n(/N=C/c4ccc(Cl)cc4)c3=S)CC2)n1`, the inhibition at 100 µg/mL in the assay on Echinochloa crus-galli [1] came to 36.6%; in [2], 88.5%. The inhibition of growth at 500 µg/mL was determined as 38% in the assay on Sclerotinia sclerotiorum; 91.6% in [3]; 62.8% in the assay on Ascochyta; 61.5% in [5]; 94.4% in the assay on Corynespora cassiicola. Moreover, the inhibition at 10 µg/mL came out at 9.5% in assay [4] and 12.3% in the assay with Echinochloa crus-galli [6].

Consider `Cc1cc(C)nc(N2CCN(Cn3nc(C(F)(F)F)n(/N=C/c4ccccc4)c3=S)CC2)n1`, for which the inhibition at 100 µg/mL in the assay with Echinochloa crus-galli [1] came out at 9.8%; in assay [2] it was 71.1%. Also, the inhibition of growth at 500 µg/mL worked out at 48% in the assay with Sclerotinia sclerotiorum; 74.1% in assay [3]; 61.5% in the assay with Ascochyta; 55% in assay [5]; 22.1% with Corynespora cassiicola. Also, the inhibition at 10 µg/mL in assay [4] came out at 36.9%; in the assay on Echinochloa crus-galli [6] it was 0%.

For the compound `COc1ccc(C(=CC(=O)N2CCOCC2)c2ccc(Cl)cc2)cc1OC` [DIMETHOMORPH], the inhibition of growth at 500 µg/mL in the assay with Sclerotinia sclerotiorum was 98.4%; in assay [3], 83.8%; in the assay on Ascochyta, 98.4%; in assay [5], 14%; in the assay on Corynespora cassiicola it was 95.3%.

In the case of `Cc1ccnc(N2CCN(Cn3nc(C(F)(F)F)n(/N=C/c4ccccc4F)c3=S)CC2)n1`, the inhibition at 100 µg/mL in the assay on Echinochloa crus-galli [1] is 8%; in [2], 24.4%. Moreover, the inhibition of growth at 500 µg/mL is 52.2% in the assay with Sclerotinia sclerotiorum; 75.5% in assay [3]; 57.8% in the assay with Ascochyta; 62.3% in [5]; -5.3% in the assay on Corynespora cassiicola. Besides, the inhibition at 10 µg/mL (in [4]; with Echinochloa crus-galli [6]) was 0% throughout.

Turning to `CC(C)NC(=O)N1CC(=O)N(c2cc(Cl)cc(Cl)c2)C1=O` [IPRODIONE], the inhibition of growth at 500 µg/mL in the assay on Sclerotinia sclerotiorum was found to be 97.8%; in assay [3], 55.9%; in the assay with Ascochyta, 98.4%; in [5], 38.5%; with Corynespora cassiicola, 53.5%.

As to `Cc1ccnc(N2CCN(Cn3nc(C(F)(F)F)n(/N=C/c4ccccc4[N+](=O)[O-])c3=S)CC2)n1`, the figures for the inhibition at 100 µg/mL (with Echinochloa crus-galli [1]; in assay [2]) were 33.9% and 0%, respectively. Also, the inhibition of growth at 500 µg/mL was determined as 32.8% with Sclerotinia sclerotiorum; 76.8% in assay [3]; 44.3% in the assay on Ascochyta; 44.5% in assay [5]; 73.8% with Corynespora cassiicola. Further, the inhibition at 10 µg/mL in assay [4] was determined as 0%; in the assay with Echinochloa crus-galli [6], 11.5%.

`Cc1ccnc(N2CCN(Cn3nc(C(F)(F)F)n(/N=C/c4ccc(Cl)cc4)c3=S)CC2)n1`: the inhibition at 100 µg/mL with Echinochloa crus-galli [1] came to 96.7%; in [2], 68.6%. The inhibition of growth at 500 µg/mL is 70.3% with Sclerotinia sclerotiorum; 91.2% in assay [3]; 61.3% with Ascochyta; 21.1% in assay [5]; 71.1% in the assay with Corynespora cassiicola. Moreover, the inhibition at 10 µg/mL in assay [4] came to 0%; in the assay with Echinochloa crus-galli [6], 10.2%.

On to `COc1nc(C)nc(NC(=O)NS(=O)(=O)c2ccccc2Cl)n1` [CHLORSULFURON], for which the inhibition at 100 µg/mL was found to be 29.9% with Echinochloa crus-galli [1] and 80.4% in assay [2]. Further, the inhibition at 10 µg/mL came to 76% in assay [4] and 8.2% in the assay on Echinochloa crus-galli [6].

Turning to `COC(=O)NC(=S)Nc1ccccc1NC(=S)NC(=O)OC` [THIOPHANATE METHYL], the inhibition of growth at 500 µg/mL in the assay on Sclerotinia sclerotiorum was determined as 83.4%; in assay [3], 68.7%; with Ascochyta, 100%; in [5] it was 54.2%; with Corynespora cassiicola, 78.8%.
